Measurements from the M2OR odorant receptor database.

Legend:
Settings in all cases: stereoisomer not certain
[1] = biological target: T1, UniProt Q8VGZ2
T1 sequence (whole entry): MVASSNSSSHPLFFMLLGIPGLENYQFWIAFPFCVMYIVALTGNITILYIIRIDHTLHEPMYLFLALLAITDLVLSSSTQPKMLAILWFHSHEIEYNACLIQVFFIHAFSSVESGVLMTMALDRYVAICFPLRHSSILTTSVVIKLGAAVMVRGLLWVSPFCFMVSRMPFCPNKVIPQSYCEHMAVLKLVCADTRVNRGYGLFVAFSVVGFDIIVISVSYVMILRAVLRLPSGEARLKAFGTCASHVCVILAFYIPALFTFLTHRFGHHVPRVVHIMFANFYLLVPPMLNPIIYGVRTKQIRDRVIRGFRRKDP
Outline: (§1)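 Assay methods differ from source to source, frequently being transient luciferase assays in mammalian cell lines. For each receptor–molecule pair, the label responsive (active) applies when the original authors judged the measured signal statistically different from baseline, and non-responsive (inactive) applies otherwise.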

[2] = biological target: T2, UniProt Q8VGZ7
T2 sequence (whole entry): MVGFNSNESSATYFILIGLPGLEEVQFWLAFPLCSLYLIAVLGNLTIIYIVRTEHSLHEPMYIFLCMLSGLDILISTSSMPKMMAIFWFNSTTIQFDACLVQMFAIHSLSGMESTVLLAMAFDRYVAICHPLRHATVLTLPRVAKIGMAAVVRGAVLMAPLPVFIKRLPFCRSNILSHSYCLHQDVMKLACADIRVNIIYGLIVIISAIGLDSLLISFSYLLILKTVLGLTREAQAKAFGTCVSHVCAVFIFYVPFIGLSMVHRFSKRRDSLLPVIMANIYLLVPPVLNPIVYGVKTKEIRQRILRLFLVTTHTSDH
Outline: as §1

[3] = biological target: T3, UniProt Q8VH16
T3 sequence (whole entry): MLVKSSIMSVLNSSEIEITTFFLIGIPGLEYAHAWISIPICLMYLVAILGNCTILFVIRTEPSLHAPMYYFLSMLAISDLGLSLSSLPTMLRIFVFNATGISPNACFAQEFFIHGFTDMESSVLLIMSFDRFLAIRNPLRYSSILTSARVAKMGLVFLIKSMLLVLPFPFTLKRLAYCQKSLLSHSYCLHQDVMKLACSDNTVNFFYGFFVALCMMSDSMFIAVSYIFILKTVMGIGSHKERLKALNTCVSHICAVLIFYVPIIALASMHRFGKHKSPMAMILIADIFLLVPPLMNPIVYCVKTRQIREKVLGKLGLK
Outline: as §1

[4] = biological target: T4, UniProt Q8VH20
T4 sequence (whole entry): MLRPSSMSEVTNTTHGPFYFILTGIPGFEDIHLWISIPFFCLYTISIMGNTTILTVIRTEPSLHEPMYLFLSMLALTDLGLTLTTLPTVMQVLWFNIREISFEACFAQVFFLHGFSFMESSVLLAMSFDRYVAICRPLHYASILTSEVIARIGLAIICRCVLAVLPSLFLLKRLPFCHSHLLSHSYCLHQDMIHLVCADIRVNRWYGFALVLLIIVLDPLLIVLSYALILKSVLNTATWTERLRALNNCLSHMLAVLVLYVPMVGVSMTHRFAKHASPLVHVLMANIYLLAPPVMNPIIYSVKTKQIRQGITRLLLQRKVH
Outline: as §1

[5] = biological target: T5, UniProt Q8VH21
T5 sequence (whole entry): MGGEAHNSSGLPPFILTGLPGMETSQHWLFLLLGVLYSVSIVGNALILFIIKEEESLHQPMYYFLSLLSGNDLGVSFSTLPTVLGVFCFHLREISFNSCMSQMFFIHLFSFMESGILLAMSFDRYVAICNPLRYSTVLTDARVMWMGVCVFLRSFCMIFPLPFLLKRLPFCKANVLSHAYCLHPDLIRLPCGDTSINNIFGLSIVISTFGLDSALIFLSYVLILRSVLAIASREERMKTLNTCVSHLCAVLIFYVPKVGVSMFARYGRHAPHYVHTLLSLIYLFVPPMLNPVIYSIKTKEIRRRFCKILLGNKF
Outline: as §1

Measured: odorant receptor agonist call

CCCCCCCCCCOC(C)=O
inactive: all assays above

CC(=O)OC1(C)CCC23CC1C(C)(C)C2CCC3C (stereo not given)
active: [1] | [4]
inactive: all other assays above

CCOC(=O)CC(C)C
inactive: all assays above

C1CCOC1
inactive: all assays above

CCc1ccc(O)cc1
inactive: all assays above

CC(C)=CCCC(C)=CCOC(=O)C(C)C
inactive: all assays above

CSSCc1ccco1
inactive: all assays above

CC(=O)C1(C)CC2=C(CCCC2(C)C)CC1C (stereo not given)
inactive: all assays above

COc1nccnc1C(C)C
inactive: all assays above

CCCCCCCCC=CC=O
inactive: all assays above

CCCC(C)C(=O)OCC (stereo not given)
inactive: all assays above

CC(CC=O)CCCC(C)(C)O (stereo not given)
inactive: all assays above

Cc1c(C)c(C)c(C=O)c(C)c1C
inactive: all assays above

C=CC(=C)CCC=C(C)CCC=C(C)C
inactive: all assays above

CCC=CCCCCC=O
active: [4]
inactive: all other assays above

COc1nccnc1C
inactive: all assays above

CCCCCC=CCCC=O
active: [1] | [4]
inactive: all other assays above

c1ccc2ncccc2c1
inactive: all assays above
